GalR3 antag: blocks the human galanin receptor 3; O60755; HEK293 GalR3-CNG cAMP membrane potential fluorescence; galR3 body fused to GalR1 C-terminus; inhibition, % at 3 µM; 360,000 compounds, 0.44% hits; AID 651719;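 active means inhibition above the screen-wide average plus 3 SD, cut at about 13% in these data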;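 further: forskolin and galanin both at EC90 stimulate the cells; cAMP rise reported by CNG channel membrane potential dye signal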
Target sequence (O60755 1-299 limits assumed): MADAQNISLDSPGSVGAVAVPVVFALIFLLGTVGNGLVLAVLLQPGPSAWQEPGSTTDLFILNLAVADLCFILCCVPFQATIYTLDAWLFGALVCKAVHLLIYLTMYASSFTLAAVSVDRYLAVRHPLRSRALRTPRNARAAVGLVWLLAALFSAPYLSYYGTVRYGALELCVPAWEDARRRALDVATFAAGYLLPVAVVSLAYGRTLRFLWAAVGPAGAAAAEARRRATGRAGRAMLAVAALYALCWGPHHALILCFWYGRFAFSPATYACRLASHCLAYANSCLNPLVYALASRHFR
GPR7 antag: blocks human GPR7 receptor signaling. P48145. GPR7-expressing cells, fluorescence antagonist assay. inhibition, % at 4.4 µM. 290,000 compounds, 1.1% hits; in the data active means inhibition above about 16%, passing the limit was not always enough;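 further: cells stimulated with the agonist NPW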
Target sequence (P48145 whole entry, looked up): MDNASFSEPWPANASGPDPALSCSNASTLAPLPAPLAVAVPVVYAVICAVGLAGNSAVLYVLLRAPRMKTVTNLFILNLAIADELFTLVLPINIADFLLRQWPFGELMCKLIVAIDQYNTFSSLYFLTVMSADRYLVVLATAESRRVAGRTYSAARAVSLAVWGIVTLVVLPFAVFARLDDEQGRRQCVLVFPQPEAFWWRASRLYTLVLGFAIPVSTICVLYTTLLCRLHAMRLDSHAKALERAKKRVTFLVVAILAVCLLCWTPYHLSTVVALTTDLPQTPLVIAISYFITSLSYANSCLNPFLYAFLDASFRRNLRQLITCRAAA
OX1R antag-1: human HCRTR1 antagonism; CHO/OX1R cells, Fluo-8 calcium fluorescence, orexin A; O43613; 330,000 compounds, 0.43% hits; inhibition, % at 5 µM;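 active means inhibition above its plate's threshold, mean inhibition of all tested compounds on the plate plus 3 SD, cut at about 37% in these data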
OX1R antag-2: antagonists of human orexin 1 receptor (OX1R); AID 485270; inhibition, % at 6.6 µM; 330,000 compounds, 1.8% hits; O43613; OX1R-expressing cells, FRET antagonist read-out; in the data active means inhibition mostly above about 38%, no sharp cut-off; inactive means mostly below about 40%
CHO parental Ca: counter-screen for OX1R antagonists: effect in parental CHO cells | parental CHO-K1, ATP-induced calcium, Fluo-8 fluorescence | inhibition, % at 5.6 µM | AID 463079 | 330,000 compounds, 0.63% hits;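 active means inhibition above that plate's mean sample inhibition plus 3 SD, cut at about 26% in these data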
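Material – parental CHO cells · Reagent – ATP stimulus · Compound – single nominal dose of 5.6 µM per compound · Detection – Fluo-8 fluorescence · Read-out basis – percent inhibition of calcium signal · Controls – ATP-challenged DMSO wells low, unchallenged DMSO wells high · Repeats – no replicates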
OX1R Ca confirm: confirmation of human orexin 1 receptor antagonists; AID 492963; CHO/OX1R cells, orexin A calcium Fluo-8 fluorescence; inhibition, % at 5 µM; shares compounds with OX1R antag-1; 1,100 compounds, 38% hits; in the data active means inhibition above about 29%
CHO Ca counter: signal in parental CHO cells, OX1R antagonist counter-screen. shares compounds with OX1R antag-1. parental CHO-K1, ATP-induced calcium, Fluo-8 fluorescence. inhibition, % at 5.6 µM. 1,100 compounds, 9.3% hits;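 active means inhibition above a per-plate limit, the mean inhibition of that plate's test compounds plus 3 SD, cut at about 25% in these data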
A number is an active result; – = inactive; · = no result shown. Shown are actives, neighbours in structure and some others; about 3.1% of the full set was active somewhere.

SMILES	GalR3 antag	GPR7 antag	OX1R antag-1	OX1R antag-2	CHO parental Ca	OX1R Ca confirm	CHO Ca counter
Cc1cc(C)n2nc(C(=O)OCC(=O)Nc3cc(S(=O)(=O)N4CCOCC4)ccc3Cl)nc2n1	–	·	·	·	·	·	·
CCC(C)NS(=O)(=O)c1ccc(S(=O)(=O)N(CC(=O)Nc2ccccc2)Cc2ccco2)cc1 (stereo not drawn)	–	–	49	–	–	–	–
NNC(=O)c1sccc1OCc1ccc(F)cc1	–	–	–	–	–	·	·
COc1ccc(OC)c(C(=O)CSc2nnc(C3CC3)n2C2CC2)c1	–	·	·	·	·	·	·
CN(Cc1ccccc1)C(=O)COC(=O)c1cc(NS(=O)(=O)c2cccs2)ccc1O	–	–	44	–	–	31	26
COc1cccc(OCC(O)CN2CCC(CN3C(=O)c4cccc5cccc(c45)C3=O)CC2)c1 (stereo not drawn)	–	–	–	–	–	·	·
CCn1c(SCC(=O)NCc2ccc3c(c2)OCO3)nnc1-c1cccs1	–	–	–	–	–	·	·
O=C(Cc1cccs1)Nc1ccc(-c2nnc(-c3ccccc3)o2)cc1	–	–	–	–	–	·	·
O=C(CSc1ccc(S(=O)(=O)N2CCOCC2)cn1)Nc1ccc(F)c(F)c1	–	·	–	–	–	–	–
CC(=Nc1ccc(Cl)cc1N)c1c(O)cc(C)oc1=O	–	·	·	·	·	·	·
Cc1cccc(-c2nnc(-c3cccc(NC(=O)Cc4cccs4)c3)o2)c1	–	–	65	–	–	–	–
CN1C(=O)C2C3c4ccccc4C(c4ccccc43)[C@@H]2C1=O (stereo partly drawn)	–	–	–	–	–	·	·
Clc1ccccc1OCCNc1nc(NCC2CC2)nc2ccsc12	–	·	·	·	·	·	·
CC1(c2ccc(OC(F)F)cc2)NC(=O)N(CC(=O)Nc2ccc(N3CCCCC3)cc2)C1=O (stereo not drawn)	–	·	–	–	–	62	32
CCC[C@@H](NS(=O)(=O)c1ccc(C)cc1)C(=O)Oc1ccc2c3c(c(=O)oc2c1)CCC3	–	–	–	–	–	39	–
COc1ccc(N(C)S(=O)(=O)c2cccc(C(=O)NC3CCCC(C)C3C)c2)cc1 (stereo not drawn)	–	·	–	–	–	·	·
Cc1ccccc1S(=O)(=O)N1CCCc2nc(-c3ccc(F)cc3)ccc21	–	·	·	·	·	·	·
C=CCN1CC(COCc2ccccc2)OCCS1(=O)=O (stereo not drawn)	–	·	·	·	·	·	·
Cc1ccc(C)c(CNc2ccc(S(=O)(=O)N3CCCCC3)cc2)c1	–	·	44	–	–	–	53
S=C(NCc1cccnc1)Nc1cccc2ccccc12	–	–	–	–	–	–	–
CCOc1ccc(-c2nnc3sc(-c4ccccc4OC)nn23)cc1	–	–	·	·	·	·	·
Cc1ccc(OCCC(=O)OCC(=O)c2ccc3c(c2)NC(=O)CO3)cc1	–	·	–	–	–	–	–
Fc1cccc2sc(Nc3nc4ccccc4s3)nc12	–	–	36	–	–	51	–
Cc1ccsc1C(=O)OCC(=O)NCCCc1ccccc1	–	–	–	–	–	·	·
Cc1cc(OCc2cc(C(=O)N3CCN(C)C(=O)[C@@H]3C)no2)cc(C)c1Cl	–	–	43	–	–	–	28
SMILES	GalR3 antag	GPR7 antag	OX1R antag-1	OX1R antag-2	CHO parental Ca	OX1R Ca confirm	CHO Ca counter
CCCCNC(=O)c1nc(C2CCNCC2)oc1-c1ccccc1	–	·	·	·	·	·	·
Cc1cc(C)cc(N/C(N)=N/c2nc(C)cc(C)n2)c1	–	–	–	–	–	·	·
CC1=Nc2ccccc2/C1=C\c1nc(-c2ccc(C(F)(F)F)cc2)oc1O	–	–	40	–	–	51	54
CCNC(=S)N(Cc1ccc2c(c1)OCO2)C1CC(=O)N(c2ccc(OC)cc2)C1=O (stereo not drawn)	–	–	–	–	–	·	·
CCOC(=O)C1(Cc2ccccc2C)CCCN(C(=O)c2ccoc2)C1 (stereo not drawn)	–	–	–	–	–	·	·
CCc1nc2c(OCc3ccc(F)c(F)c3)cccn2c1N(C)C(=O)c1cccs1	–	·	·	·	·	·	·
CCCS(=O)(=O)NC(=O)C1(C)CCCN(C(=O)c2ccc3ccccc3n2)C1 (stereo not drawn)	–	·	·	·	·	·	·
Cc1ccc(-c2csc(N/N=C/c3ccco3)n2)cc1	–	–	–	–	–	·	·
COc1ccccc1NNC(=O)C(O)(c1ccccc1)c1ccccc1	–	–	–	–	–	·	·
CCC(C)Oc1ccc(/C=C/c2[nH]c(=O)[nH]c(=O)c2[N+](=O)[O-])cc1OC (stereo not drawn)	–	–	–	–	–	·	·
COc1ccc(COC(=O)c2cccc(S(=O)(=O)N3CCN(C(C)=O)CC3)c2)cc1	–	·	–	–	–	–	–
O=C(Nc1cccc(S(=O)(=O)Nc2ccc(SC(F)F)cc2)c1)C1CCC1	–	·	–	–	–	–	–
O=C(NCc1nc(-c2ccc(C(F)(F)F)cc2)no1)Nc1cc(Cl)cc(Cl)c1	–	–	–	–	–	–	48
CNc1ccc(Oc2c(F)c(F)nc(F)c2F)cc1	–	–	–	–	–	–	–
CCCCCCNC(=O)CC(c1ccccc1)c1cc(Br)ccc1O (stereo not drawn)	–	–	–	–	–	–	–
F[B-](F)(F)c1cncnc1	–	·	·	·	·	·	·
O=S(=O)(NC1CCSc2ccccc21)c1ccc(Cl)nc1 (stereo not drawn)	–	–	52	–	–	–	–
Cc1ccc(S(=O)(=O)N2CCN(Cc3cccc(F)c3)CC2)cc1	–	·	–	–	–	·	·
CCN(CC)C(=O)C1=C(C)N(CCC2=CCCCC2)C(=O)C(CC(=O)NC(c2ccccc2)c2ccccc2)C1 (stereo not drawn)	–	·	·	·	·	·	·
Cn1c(CCCOc2ccc(Cl)cc2Cl)nnc1SCC(=O)Nc1nccs1	–	–	–	–	–	–	–
Oc1[nH]c2ccc(Br)cc2c1N=Nc1ccc(F)cc1	–	–	–	–	–	·	·
Cc1cc(-c2cc(NC(=O)Cc3c[nH]c4ccccc34)ccc2N(C)c2cccnc2)ccc1F	–	·	·	·	·	·	·
Nc1ccc(-c2nc3ccc(-c4nc5ccccc5o4)cc3[nH]2)cc1	–	–	–	–	–	–	–
COc1ccc(OC)c(S(=O)(=O)CC(=O)c2cc3ccccc3oc2=O)c1	–	·	·	·	·	·	·
COc1cccc(C(=O)/C=C/Nc2ccc(S(=O)(=O)Nc3cccc(C(C)=O)c3)cc2)c1	–	–	–	–	–	–	–
COc1ccc(S(=O)(=O)Nc2ccccc2)cc1	–	·	–	–	–	·	·
CN(Cc1ccccc1)S(=O)(=O)c1ccc(NS(C)(=O)=O)cc1	–	–	–	–	–	·	·
NC(=NCc1ccccc1)c1cccc([N+](=O)[O-])c1	–	–	–	–	–	·	·
CC1CCC(C(C)C)C(OC(=O)CSc2nc(N)cc(=O)[nH]2)C1 (stereo not drawn)	–	–	–	–	–	·	·
CC1(C(=O)Nc2cccc(Oc3ccccc3)c2)Cc2c(-c3ccc4c(c3)OCO4)ccnc2O1 (stereo not drawn)	–	·	·	·	·	·	·

Screening results as filed in PubChem.
